Assay results as given in ChEMBL document CHEMBL3853305, “Synthesis, characterization and antitubercular activities of novel pyrrolyl hydrazones and their Cu-complexes” (Eur J Med Chem, 2016).
Values after ≈ are worked out from the molar mass of the structure shown.

Assays:
[1] = test system: Mycobacterium tuberculosis; assay: Antitubercular activity against Mycobacterium tuberculosis H37Rv after 5 days by microplate alamar blue assay; format: functional; conditions: for MIC: Mycobacterium tuberculosis, H37Rv, 120 h
Outline: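 Middlebrook 7H9 broth; serial dilutions of 0.2–100 μg/mL made in the plate. Incubated at 37°C for 5 days, then 1:1 alamar blue/10% Tween 80 added and incubated 24 h. MIC is the lowest concentration that prevents the blue-to-pink change. Ethambutol and rifampicin were standards.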

[2] = Cytotoxicity against human A549 cells assessed as decrease in cell viability after 72 hrs by MTT assay; format: toxicity, cell-based
Outline: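 Human A549 lung adenocarcinoma cells; viability read as cellular MTT conversion to formazan in a non-radioactive cell proliferation kit. Cisplatin was the positive control. IC50 values are means ± SEM of three independent experiments.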

[3] = biological target: T1, Enoyl-[acyl-carrier-protein] reductase [NADH] (Mycobacterium tuberculosis, UniProt P9WGR1); assay: Inhibition of His6-tagged recombinant Mycobacterium tuberculosis InhA expressed in protease-deficient Escherichia coli (BL21) using trans-2-dodecenoyl-coenzyme A as substrate assessed as NADH oxidation
T1 sequence (P9WGR1 whole entry): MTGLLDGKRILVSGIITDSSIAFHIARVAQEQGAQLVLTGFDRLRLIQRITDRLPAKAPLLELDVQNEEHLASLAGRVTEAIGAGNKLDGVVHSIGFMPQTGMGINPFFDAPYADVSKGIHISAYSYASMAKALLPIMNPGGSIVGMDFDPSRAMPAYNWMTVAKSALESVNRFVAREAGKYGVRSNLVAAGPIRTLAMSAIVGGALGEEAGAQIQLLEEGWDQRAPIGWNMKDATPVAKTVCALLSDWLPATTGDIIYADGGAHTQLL
Outline: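 InhA-6xHis from E. coli BL21 (pHAT5/InhA), induced overnight with 1 mM IPTG at 20°C, purified on Ni-NTA and desalted. Assay at 25°C in 30 mM PIPES, 150 mM NaCl, pH 6.8, with 250 μM NADH, 50 μM DDCoA and 5% DMSO final. Compound screened at 50 μM. % inhibition taken from slopes with and without inhibitor. Triclosan was the reference.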

Row | Compound | MIC [1] [µg/mL] | -logMIC [1] | IC50 at 72 h [2] [µM] | IC50 [3] [µM]
1 | C/C(CCC(=O)Nc1cccc(Cl)c1)=N\NC(=O)c1ccc(-n2cccc2)cc1 | 12.5 (≈ 30.6 µM) | – | – | –
2 | C/C(CCC(=O)Nc1cccc(Br)c1)=N\NC(=O)c1ccc(-n2cccc2)cc1 | – | 4.9 | – | –
3 | C/C(CCC(=O)Nc1cc(Cl)cc(Cl)c1)=N\NC(=O)c1ccc(-n2cccc2)cc1 | 25 (≈ 56.4 µM) | 4.6 | – | –
4 | C/C(CCC(=O)Nc1ccccc1Cl)=N\NC(=O)c1ccc(-n2cccc2)cc1 | 25 (≈ 61.1 µM) | 4.6 | – | –
5 | C/C(=N\NC(=O)c1ccc(-n2cccc2)cc1)C(=O)Nc1ccc(Br)cc1 | 3.12 (≈ 7.34 µM) | 5.5 | 441 | –
6 | C/C(=N\NC(=O)c1ccc(-n2cccc2)cc1)C(=O)Nc1c(Cl)cccc1Cl | 25 (≈ 60.2 µM) | 4.6 | – | –
7 | C/C(=N\NC(=O)c1ccc(-n2cccc2)cc1)C(=O)Nc1ccc(F)cc1 | 6.25 (≈ 17.2 µM) | 5.2 | – | –
8 | COc1ccc(NC(=O)/C(C)=N/NC(=O)c2ccc(-n3c(C)ccc3C)cc2)cc1 | 25 (≈ 61.8 µM) | 4.6 | – | –
9 | C/C(=N/NC(=O)c1ccc(-n2cccc2)cc1)C(N)=O | 50 (≈ 185 µM) | 4.3 | – | –
10 | C/C(=N\NC(=O)c1ccc(-n2cccc2)cc1)C(=O)Nc1cccc(Br)c1 | 12.5 (≈ 29.4 µM) | 4.9 | – | –
11 | C/C(=N\NC(=O)c1ccc(-n2c(C)ccc2C)cc1)C(=O)Nc1ccc(Br)cc1 | 6.25 (≈ 13.8 µM) | 5.2 | – | –
12 | C/C(CCC(=O)Nc1ccc(Br)cc1)=N\NC(=O)c1ccc(-n2cccc2)cc1 | 6.25 (≈ 13.8 µM) | 5.2 | – | –
13 | COc1ccc(NC(=O)/C(C)=N/NC(=O)c2ccc(-n3cccc3)cc2)cc1 | 50 (≈ 133 µM) | 4.3 | – | –
14 | COc1cccc(NC(=O)/C(C)=N/NC(=O)c2ccc(-n3cccc3)cc2)c1 | 50 (≈ 133 µM) | 4.3 | – | –
15 | C/C(=N\NC(=O)c1ccc(-n2cccc2)cc1)C(=O)Nc1cccc(F)c1 | 12.5 (≈ 34.3 µM) | 4.58 | – | –
16 | CO[C@H]1/C=C/O[C@@]2(C)Oc3c(C)c(O)c4c(O)c(c(/C=N/N5CCN(C)CC5)c(O)c4c3C2=O)NC(=O)/C(C)=C\C=C\[C@H](C)[C@H](O)[C@@H](C)[C@@H](O)[C@@H](C)[C@H](OC(C)=O)[C@@H]1C [RIFAMPIN] | 0.4 (≈ 0.486 µM) | – | – | –
17 | C/C(CCC(=O)Nc1ccc(Cl)cc1)=N\NC(=O)c1ccc(-n2cccc2)cc1 | 3.12 (≈ 7.63 µM) | 5.5 | 406 | –
18 | COc1ccccc1NC(=O)CC/C(C)=N/NC(=O)c1ccc(-n2cccc2)cc1 | 100 (≈ 247 µM) | 4 | – | –
19 | C/C(CCC(=O)Nc1ccccc1)=N\NC(=O)c1ccc(-n2cccc2)cc1 | 50 (≈ 134 µM) | 4.3 | – | –
20 | C/C(=N\NC(=O)c1ccc(-n2cccc2)cc1)C(=O)Nc1cc(Cl)cc(Cl)c1 | 12.5 (≈ 30.1 µM) | 4.9 | – | –
21 | C/C(CCC(=O)Nc1ccccc1F)=N\NC(=O)c1ccc(-n2cccc2)cc1 | 25 (≈ 63.7 µM) | 4.6 | – | –
22 | C/C(=N\NC(=O)c1ccc(-n2c(C)ccc2C)cc1)C(=O)Nc1c(Cl)cccc1Cl | 100 (≈ 226 µM) | 4 | – | –
23 | CC[C@@H](CO)NCCN[C@@H](CC)CO [ETHAMBUTOL] | 0.5 (≈ 2.45 µM) | – | – | –
24 | C/C(=N\NC(=O)c1ccc(-n2cccc2)cc1)C(=O)Nc1ccccc1F | 25 (≈ 68.6 µM) | 4.3 | – | –
25 | C/C(=N\NC(=O)c1ccc(-n2cccc2)cc1)C(=O)Nc1cc(Br)cc(Br)c1 | 12.5 (≈ 24.8 µM) | 4.9 | – | –
26 | C/C(CCC(=O)Nc1cccc(F)c1)=N\NC(=O)c1ccc(-n2cccc2)cc1 | 12.5 (≈ 31.9 µM) | 4.6 | – | –
27 | NNC(=O)c1ccncc1 [ISONIAZID] | – | – | > 450 | –
28 | C/C(CCC(=O)Nc1ccc(F)cc1)=N\NC(=O)c1ccc(-n2cccc2)cc1 | 3.12 (≈ 7.95 µM) | 5.5 | 438 | 7.69
